Among the data in ChEMBL document CHEMBL4229380, “Arylureas derived from colchicine: Enhancement of colchicine oncogene downregulation activity” (Eur J Med Chem, 2018) are IC50, Activity and viability values, retold here.

The test system of one test is HEK293. Nature of the test: Antiproliferative activity against human HEK293 cells after 2 days by MTT assay. The note with it: HEK293, 48 h. The class given is cell-based. In outline: (§1)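 Cells (5×10^3 per well) in DMEM with 10% FBS, glucose, glutamine and antibiotics were exposed to serial dilutions (stocks in DMSO) for 2 days at 37 °C, 5% CO2. MTT was added for 3 h, formazan was dissolved in DMSO and absorbance read at 490 nm. Viability was taken as % of untreated cells. IC50 was read graphically from three independent experiments.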

The test system of test [1] is HT-29. The test is described as follows: Induction of apoptosis in human HT-29 cells assessed as necrotic cells at 1 nM after 48 hrs by Annexin V-FITC staining-based flow cytometric analysis (reference value: 2 +/- 6%). The class given is functional. Background: A flow cytometer gives signals particle by particle.
The next test concerns MCF7. Nature of the test: Antiproliferative activity against human MCF7 cells after 2 days by MTT assay. The note with it: MCF7, 48 h. In kind it is functional, cell-based. An outline of the steps:
as §1
A general note: Tetrazolium dyes change colour on reduction, which living cells bring about.

For test [2], the system named is HT-29. Nature of the test: Effect on VEGF gene expression in human HT-29 cells assessed as VEGF level at 1 nM after 48 hrs by RT-qPCR analysis. The class given is functional. An outline of the steps: (§2)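 HT-29 cells at 70–80% confluence were seeded at 1.5×10^5 per well and left 24 h, then treated 48 h, with DMSO as control. Total RNA was extracted and VEGF-A, c-Myc and hTERT were quantified by TaqMan qPCR, normalized to β-actin and to living cell number. Results are % expression versus control, at least three measurements.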
(In general: In qPCR the cycle at which signal appears reflects the starting amount.)

In test [3] the test system is HT-29. Nature of the test: Induction of apoptosis in human HT-29 cells assessed as apoptotic cells at 1 nM after 48 hrs by Annexin V-FITC staining-based flow cytometric analysis (reference value: 13 +/- 3%). In kind it is functional.
Test [4] concerns HT-29. The test is described as follows: Induction of apoptosis in human HT-29 cells assessed as viable cells at 1 nM after 48 hrs by Annexin V-FITC staining-based flow cytometric analysis (reference value: 82 +/- 1%). The following applies: HT-29, 48 h, read-out: Activity. The class given is functional.
The subject of test [5] is HT-29. Nature of the test: Effect on hTERT gene expression in human HT-29 cells assessed as hTERT level at 1 nM after 48 hrs by RT-qPCR analysis. The class given is functional. An outline of the steps: as §2
Another test has as its system HeLa. The test is described as follows: Antiproliferative activity against human HeLa cells after 2 days by MTT assay. In kind it is functional, cell-based. The following applies: 48 h. An outline of the steps:
as §1

The subject of test [6] is HT-29. Nature of the test: Effect on c-MYC protein expression in human HT-29 cells assessed as c-MYC level at 1 nM after 48 hrs by ELISA. The class given is functional. In outline:
(§3)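 HT-29 cells (1.5×10^5 per well, 24 h pre-culture) were treated 48 h and washed in PBS. They were lysed in Tris pH 7.4 buffer with detergents, phosphatase inhibitors, PMSF and protease inhibitors. Lysates were adjusted to 200 µg/mL protein (Bradford) and total c-Myc or VEGFR-2 was measured by sandwich ELISA kit. Values are % of DMSO control, ≥3 measurements.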

Test [7] deals with HT-29. Nature of the test: Effect on VEGF protein expression in human HT-29 cells assessed as secreted VEGF level in culture media at 1 nM after 48 hrs by ELISA.
For test [8], the system named is HT-29. Nature of the test: Effect on VEGFR2 protein expression in human HT-29 cells assessed as VEGFR2 level at 1 nM after 48 hrs by ELISA. In kind it is functional. In outline:
as §3

The test system of test [9] is HT-29. The test is described as follows: Antiproliferative activity against human HT-29 cells after 2 days by MTT assay. The class given is functional, cell-based. The note with it: HT-29, 48 h. An outline of the steps:
as §1

The subject of test [10] is HT-29. The test is described as follows: Effect on c-MYC gene expression in human HT-29 cells assessed as c-MYC level at 1 nM after 48 hrs by RT-qPCR analysis. The class given is functional. An outline of the steps:
as §2

pIC50: −log10 of the molar value.

Regarding `COc1cc2c(c(OC)c1OC)-c1ccc(OC)c(=O)cc1[C@@H](NC(=O)Nc1ccc(-c3ccccc3)cc1)CC2`, the pIC50 (usually −log10 of the IC50, conventionally taken in molar units) with HEK293 is 8.77; in the test with MCF7, 8.82; in the test on HeLa it was 7.92; in the test with HT-29 [9], 8.92. The Activity is 3% in the test with HT-29 [1]; 72% in the test on HT-29 [2]; 11% in the test with HT-29 [3]; 60% with HT-29 [5]; 119% with HT-29 [6]; 72% in the test with HT-29 [7]. For the same compound, the Activity with HT-29 [8] is listed as 74%; with HT-29 [10] it was 85%. In the test on HT-29 [4], the viability at 0.001 µM was 86%.
